SENP7 block – inhibitors of human SENP7 protease | Q9BQF6 | recombinant SENP7, Z-RLRGG-aminoluciferin luminescence, 40 min | inhibition, % at 5 µM | 330,000 tested, 1.5% active | AID 434973;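 active = inhibition above about 50% at the single test dose, limit read from the data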;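 note: plate controls were DMSO with enzyme for no effect and no enzyme buffer wells for full effect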
Apaf1 inhib – inhibitors of human Apaf-1 apoptosome; O14727; reconstituted apoptosome caspase-3 activity, DEVD-Rh110 fluorescence; inhibition, % at 20 µM; 330,000 tested, 0.71% active; AID 489030; active = inhibition of at least 40% at 20 µM;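 note: plate controls were DMSO wells for no effect and DEVD-CHO caspase inhibitor wells for full effect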
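Material: reconstituted apoptosome with Apaf-1, cytochrome c, caspase-9, procaspase-3, dATP; medium: pH 7.5 Hepes buffer with CHAPS, BSA, DTT; also added: cytochrome c and DEVD-Rh110 substrate; timing: 30 min plus 50 min, RT; signal: Rh110 fluorescence intensity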
SENP8 block-1 – inhibitors of human SENP8 protease | recombinant SENP8, Nedd8 substrate fluorescence | AID 602440 | 360,000 tested, 0.64% active | inhibition, % at 20 µM; in the data active = inhibition mostly above about 40%, no sharp cut-off; inactive = mostly below about 27%
Target sequence (Q96LD8 whole entry, looked up): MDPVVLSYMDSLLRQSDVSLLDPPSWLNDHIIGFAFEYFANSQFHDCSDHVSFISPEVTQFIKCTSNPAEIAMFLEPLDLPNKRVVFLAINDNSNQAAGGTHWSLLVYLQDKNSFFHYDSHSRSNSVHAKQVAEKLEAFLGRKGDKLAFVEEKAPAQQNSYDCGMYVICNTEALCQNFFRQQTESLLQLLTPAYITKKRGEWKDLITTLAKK
UBC13 polyUb – human UBC13 polyubiquitination inhibition. inhibition, % at 20 µM. P61088. UBC13 polyubiquitin chain formation, TR-FRET. 330,000 tested, 0.47% active; in the data active = inhibition above about 45%, passing the limit was not always enough
SENP8 block-2 – blocks the human protease SENP8; purified SENP8, Z-RLRGG-aminoluciferin cleavage, luminescence; inhibition, % at 10 µM; 330,000 tested, 1.2% active; in the data active = inhibition above about 50%
SENP6 inh – inhibitors of human SENP6 protease; inhibition, % at 10 µM; 330,000 tested, 1.8% active; Q9GZR1; Recombinant SENP6 catalytic domain, aminoluciferin luminescence;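 active = inhibition above about 50% at the single tested dose, limit read from the data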;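 note: plate controls were DMSO wells with enzyme for no effect and DMSO wells lacking enzyme for full effect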
Target sequence (Q9GZR1 628-1112 limits assumed): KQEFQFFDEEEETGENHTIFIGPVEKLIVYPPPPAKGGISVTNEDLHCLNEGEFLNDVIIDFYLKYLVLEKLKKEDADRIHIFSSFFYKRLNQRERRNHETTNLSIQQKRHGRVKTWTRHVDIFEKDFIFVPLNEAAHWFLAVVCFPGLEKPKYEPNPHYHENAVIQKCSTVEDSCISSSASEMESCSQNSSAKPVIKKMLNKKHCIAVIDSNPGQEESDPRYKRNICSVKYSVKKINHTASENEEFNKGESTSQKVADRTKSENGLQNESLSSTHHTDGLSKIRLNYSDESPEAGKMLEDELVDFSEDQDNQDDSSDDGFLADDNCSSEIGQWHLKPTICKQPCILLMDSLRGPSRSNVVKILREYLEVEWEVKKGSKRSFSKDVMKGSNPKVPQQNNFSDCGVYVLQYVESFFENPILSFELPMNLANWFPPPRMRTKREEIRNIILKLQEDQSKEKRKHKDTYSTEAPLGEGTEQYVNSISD
Casp3 UBC13 ctr – caspase-3 inhibition (UBC13 counter-screen); inhibition, % at 20 µM; 1,400 tested, 4% active; shares compounds with UBC13 polyUb; Recombinant caspase-3, Caspase-Glo 3/7 luminescence, 60 min;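 active = mean inhibition across replicates above about 26%, limit read from the data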;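 note: plate controls were DMSO with caspase-3 for no effect and DMSO wells lacking enzyme for full effect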
UBC13 conf – human UBC13 polyubiquitin inhibition, confirmed | shares compounds with UBC13 polyUb | UBC13 polyubiquitination, TR-FRET, biochemical | inhibition, % at 10 µM | 1,400 tested, 68% active | AID 488859; in the data active = inhibition above about 45%
Apaf-1 inh conf – Apaf-1 inhibition, single-dose confirmed; shares compounds with Apaf1 inhib; reconstituted apoptosome, caspase-3 DEVD-Rh110 fluorescence; inhibition, % at 20 µM; 1,800 tested, 25% active; AID 504614;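 active = mean inhibition of at least 40% at 20 µM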;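 note: plate controls were DMSO wells for no effect and DEVD-CHO caspase inhibitor control wells for full effect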
Rh110 interf inh – Rh110 signal interference in Apaf-1 inhibitor counter-screen | shares compounds with Apaf1 inhib | Rh110 fluorescence interference, quenched caspase reaction | activation (fluorescence interference), % at 20 µM | 1,800 tested, under 10 active;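 active = signal rise of 40% or more at 20 µM, treated as a fluorescence artifact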
Fluor interf inh – Apaf-1 inhibitor counter-screen fluorescence artifact; shares compounds with Apaf1 inhib; fluorescence interference counterscreen, Apaf-1 assay format; IC50, µM; 460 tested, under 10 active; call rule not given here
SENP8 inh conf – confirmation of human SENP8 protease inhibitors; shares compounds with SENP8 block-1; purified SENP8, Nedd8-AMC/pro-Nedd8 cleavage fluorescence, 30 min; inhibition, % at 25 µM; 1,400 tested, 15% active; AID 624319; in the data active = inhibition mostly above about 39%, no sharp cut-off; inactive = mostly below about 34%
* hit, by the source's call; i = inactive; . = not tested or not shown. Shown are actives, neighbours in structure and some others; about 3.1% of the full set was active somewhere.

SMILES	SENP7 block	Apaf1 inhib	SENP8 block-1	UBC13 polyUb	SENP8 block-2	SENP6 inh	Casp3 UBC13 ctr	UBC13 conf	Apaf-1 inh conf	Rh110 interf inh	others
O=C1Nc2ccccc2Nc2ccc([N+](=O)[O-])cc21	-0.4	43.0*	24.1	-66.5	-9.3	-2.1	.	.	32.8	1.5
CCCCCc1ccc(OCCCC[n+]2cccc(C)c2)c(CCCCC)c1	1.3	61.0*	6.9	59.4*	-8.0	-8.1	-3.1	89.7*	40.2*	8.9	Fluor interf inh=>100
CN(C)S(=O)(=O)c1ccc(NC(=O)Cn2nc(-c3ccc4c(c3)OCCO4)ccc2=O)cc1	.	.	10.0	.	.	.	.	.	.	.
CCOC(=O)N=Nc1c(O)n(CC(=O)OC)c2ccccc12	-4.5	-4.4	19.7	3.1	-2.0	1.5	.	.	.	.
c1ccc2c(C[C@@H]3CNCCN3CC3CCCCC3)cccc2c1	-0.8	43.7*	10.7	59.5*	-9.1	-16.5	2.1	58.3*	7.5	9.4
C=CS(=O)(=O)c1c2cc(OC)ccc2nc2ccc(OC)cc12	.	.	-476.8	.	.	.	.	.	.	.
Cc1ccc(NC(=O)Cn2cccc2)c(Br)c1	9.8	0.9	12.6	2.9	-1.1	-13.6	.	.	.	.
COc1cc2sc(-c3ccccc3OC)c(-c3ccc(OCCN4CCCCC4)cc3)c2cc1OC	7.0	65.7*	-48.5	76.5*	-6.9	4.0	-1.3	73.5*	25.3	12.3
CCCC(=Nc1ccccc1)C1=C(O)C(C(=O)OC)C(C)(C)CC1=O (stereo not drawn)	2.2	-3.4	12.3	-3.2	-7.3	-21.9	.	.	.	.
Cc1ccc(/C(N)=N/OC(=O)/C=C/c2ccccc2)cc1	-0.3	7.9	7.1	0.4	-5.2	12.1	.	.	.	.
CCOC(=O)c1c(C)[nH]c(C(=O)OCC(=O)NCc2ccco2)c1C	.	.	6.3	.	.	.	.	.	.	.
COc1ccc(C(CNC(=O)COc2c(C)cc(C)cc2C)N2CCOCC2)cc1 (stereo not drawn)	5.0	66.5*	3.8	51.2*	-7.4	10.7	-0.9	29.1	44.8*	7.2	Fluor interf inh=>100
Cc1ccc(S(=O)(=O)N(C)c2ccc(C(=O)NCC(c3ccccc3)N3CCCC3)cc2)cc1 (stereo not drawn)	.	.	9.7	.	.	.	.	.	.	.
COC(=O)CCCC1=CC2=CC(=O)C(C)(OC(=O)c3cccs3)C(=O)C2=CN1Cc1ccccc1 (stereo not drawn)	5.5	19.6	12.8	-61.5	15.6	24.9	.	.	.	.
Cc1cccc[n+]1CC(=O)/C=C1\N(C)c2ccccc2C1(C)C	-6.4	0.2	24.0	-15.9	-5.9	-14.2	.	.	.	.
COC[C@H]1CCCN1c1ccc2c(c1)O[C@H](COCc1ccccc1)CN([C@H](C)c1ccccc1)S2(=O)=O	.	.	-1.5	.	.	.	.	.	.	.
CCC(C)(C)c1ccc(OCCCC[n+]2ccccc2)c(C(C)(C)CC)c1	3.6	50.8*	16.1	65.5*	-7.2	-23.7	-3.1	97.8*	30.8	16.9
CCCCCCCCCCCCC/C=C/[C@@H](O)[C@@H](N)CO	0.1	79.2*	13.8	107.8*	-10.8	-25.6	-3.3	114.2*	37.2	18.2
O=C(CCCCn1c(=O)c2ccccc2n(Cc2ccccc2F)c1=O)NC1CCN(Cc2ccccc2)CC1	-0.2	3.5	40.4*	99.7*	-6.9	7.6	-0.3	106.9*	.	.	SENP8 inh conf=9.5
CCCCn1c(NC(=O)c2ccccc2)c(C#N)c2nc3ccccc3nc21	.	.	-278.4	.	.	.	.	.	.	.
COc1ccc(-c2csc(C(C)(O)c3cccc(F)c3)n2)cn1 (stereo not drawn)	.	.	12.4	.	.	.	.	.	.	.
CN(C)CCn1cnc2c(c1=N)C(c1ccccc1)c1ccc3ccccc3c1O2 (stereo not drawn)	-1.3	26.2	13.2	48.2*	-5.9	11.2	0.7	56.0*	.	.
COC1=C(Nc2ccccc2)C(=O)c2ccccc2C1=O	20.7	60.8*	-75.2	-165.6	5.7	23.6	.	.	25.5	9.2
NCCNc1ccc(C(=O)N2c3ccccc3Sc3ccccc32)cc1[N+](=O)[O-]	-0.1	29.2	52.3*	64.9*	-17.7	-20.7	-2.2	111.0*	.	.	SENP8 inh conf=21.1
COc1ccc(O)c(C(c2c(C)[nH][nH]c2=O)c2c(C)[nH][nH]c2=O)c1	4.4	66.5*	75.7*	-31.9	10.7	15.2	.	.	14.1	-0.7	SENP8 inh conf=47.2*
SMILES	SENP7 block	Apaf1 inhib	SENP8 block-1	UBC13 polyUb	SENP8 block-2	SENP6 inh	Casp3 UBC13 ctr	UBC13 conf	Apaf-1 inh conf	Rh110 interf inh	others
COC(=O)C1=C(C)N(Cc2ccccc2)C(=NCc2cccc(C(F)(F)F)c2)N[C@H]1c1cccc(C(F)(F)F)c1	-2.5	74.5*	7.0	89.6*	-22.6	-15.9	3.8	94.1*	33.5	12.3
C#CCOCCOCCOCCNc1nc(N2CCN(C(=O)C([C@@H](C)CC)n3cc(C(N)COC(=O)C(F)(F)F)nn3)CC2)nc(N2CCN(C(=O)[C@H](Cc3cc4ccccc4[nH]3)n3cc(C(N)CO)nn3)CC2)n1 (stereo partly drawn)	5.8	49.2*	.	69.0*	-0.8	-9.4	3.2	28.8	.	.
O=C1CC(N2CCOCC2)=NN1c1ccc([N+](=O)[O-])cc1	21.7	94.4*	76.3*	-42.6	15.6	29.2	.	.	14.9	5.7	SENP8 inh conf=45.9*
OC(c1cccc(Cl)c1)c1nc(-c2ccc(Cl)cc2)cs1 (stereo not drawn)	.	.	-1.6	.	.	.	.	.	.	.
Cc1ccc(-n2nc3c4c(cccc4c2=O)-c2ccccc2-3)cc1	-3.3	15.6	-293.9	45.7*	-9.8	-13.5	8.5	38.6	.	.
Cn1c(Nc2ccc(F)cc2)nc2ccccc21	-1.4	-2.1	11.2	-7.0	3.2	-6.2	.	.	.	.
CC(C)CN1C(=O)CSCC1(C)C(=O)NC(C)C (stereo not drawn)	.	.	16.9	.	.	.	.	.	.	.
CCOC(=O)C1=NN(c2ccccc2)C(=O)/C1=C\c1ccc(N(C)C)cc1	-2.9	5.8	5.3	-45.4	-10.3	-7.4	.	.	.	.
CCCCCCCCCCCCCCCCn1cc[n+](C)c1	-0.1	79.9*	14.8	73.2*	3.7	-23.7	-3.1	98.9*	43.8*	13.9	Fluor interf inh=>100
CCCCCNC(=O)C(c1ccnc2ccccc12)n1c(=O)c(-c2cc3ccccc3[nH]2)nc2ccccc21 (stereo not drawn)	.	.	-417.5	.	.	.	.	.	.	.
Cc1ncc(CO)c(/C=N/NC(=S)Nc2ccc(Cl)c(Cl)c2)c1O	4.0	-15.6	-269.5	50.7*	4.1	4.2	-1.5	28.4	.	.

Screening results as filed in PubChem.
